Each structure is given as a SMILES string. In brackets after ≈: the same amount, converted by molar mass.

The target in one series is T1, Orexin receptor type 2 (Homo sapiens, UniProt O43614).
T1 sequence (O43614 whole entry): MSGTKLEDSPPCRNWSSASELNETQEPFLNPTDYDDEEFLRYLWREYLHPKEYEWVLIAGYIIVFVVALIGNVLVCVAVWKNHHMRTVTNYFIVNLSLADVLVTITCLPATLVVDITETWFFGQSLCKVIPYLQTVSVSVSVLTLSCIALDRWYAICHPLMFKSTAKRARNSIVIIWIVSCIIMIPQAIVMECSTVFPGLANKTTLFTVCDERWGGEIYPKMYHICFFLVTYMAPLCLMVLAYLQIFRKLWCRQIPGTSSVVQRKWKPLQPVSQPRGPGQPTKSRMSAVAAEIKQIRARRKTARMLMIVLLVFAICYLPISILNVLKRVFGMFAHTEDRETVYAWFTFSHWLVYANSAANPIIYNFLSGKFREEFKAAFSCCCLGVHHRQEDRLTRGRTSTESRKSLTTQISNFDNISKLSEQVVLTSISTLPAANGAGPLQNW
Put plainly: Antagonist activity at OX2R expressed in dihydrofolate reductase deficient CHO cells assessed as inhibition of orexin A-induced intracellular calcium mobilization by FLIPR assay. The series is classed as functional, cell-based. (In general: A change in cytosolic calcium serves as a functional read-out for many receptors and channels.)

Series [1] is described as follows: Selectivity ratio of IC50 for OX1R to IC50 for OX2R.
For series [2], the target named is T2, Orexin/Hypocretin receptor type 1 (Homo sapiens, UniProt O43613).
T2 sequence (O43613 whole entry): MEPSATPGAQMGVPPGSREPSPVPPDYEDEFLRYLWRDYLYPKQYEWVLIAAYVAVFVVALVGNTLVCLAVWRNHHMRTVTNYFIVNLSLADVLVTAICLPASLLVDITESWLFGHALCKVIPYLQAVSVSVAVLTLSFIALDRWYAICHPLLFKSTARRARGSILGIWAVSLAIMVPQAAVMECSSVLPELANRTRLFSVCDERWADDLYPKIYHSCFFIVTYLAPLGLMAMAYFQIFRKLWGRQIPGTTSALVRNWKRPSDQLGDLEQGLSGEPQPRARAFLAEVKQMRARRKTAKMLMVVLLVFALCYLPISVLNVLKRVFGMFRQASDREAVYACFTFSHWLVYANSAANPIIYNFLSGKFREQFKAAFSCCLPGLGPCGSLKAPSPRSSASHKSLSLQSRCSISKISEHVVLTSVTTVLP
Put plainly: Antagonist activity at OX1R expressed in dihydrofolate reductase deficient CHO cells assessed as inhibition of orexin A-induced intracellular calcium mobilization by FLIPR assay. The series is classed as functional, cell-based.

Series [3] in a line: Lipophilicity, log D of the compound. The series is classed as physicochemical. As to conditions: octanol/water.
Series [4] is described as follows: Solubility of the compound in stomach simulated fluid JP1. The series is classed as physicochemical. A digest of the protocol: (§1)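 Solubility was measured in the Japanese Pharmacopoeia dissolution fluids. JP1 is the first fluid, an acidic stomach-simulating solution. JP2 is the second fluid, a buffer that mimics intestinal pH.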
Series [5] can be described thus: Solubility of the compound in intestine simulated fluid JP2. The series is classed as physicochemical. A digest of the protocol: as §1

Regarding `O=S(=O)(c1ccccc1)N1CCOC12CCN(c1cnc3ccccc3n1)CC2`, the IC50 (usually the concentration that inhibits the measured activity by half) at Orexin receptor type 2 is 230 nM; in series [2], 1600 nM. Further, in series [1], the Ratio IC50 worked out at 7.
Regarding `O=C(Nc1ccccc1)N1CCC2(CC1)OCCN2S(=O)(=O)c1ccccc1`, the logD (commonly lipophilicity at a set pH, counting ionised and neutral species) in series [3] came to 1.82. Besides, the half-inhibitory concentration (IC50) turned out to be 710 nM on Orexin receptor type 2 and 6300 nM in series [2]. Moreover, the results for the solubility in series [4] and in series [5] were below 70 µg/mL and 1700 µg/mL (≈ 4.23 mM), respectively. In addition, in series [1], the Ratio IC50 came to 8.9.
For `COc1ccc(S(=O)(=O)N2CCOC23CCN(C(=O)Nc2ccccc2)CC3F)cc1OC` (stereo not given), the logD in series [3] was 1.35. In addition, the IC50 came out at 3.3 nM on Orexin receptor type 2 and 1500 nM in series [2]. Moreover, the solubility (usually the dissolved amount per volume that the medium holds) in series [4] was 5900 µg/mL (≈ 12.3 mM); in series [5], 4500 µg/mL (≈ 9.38 mM). In series [1], the Ratio IC50 is 450.
In turn, `O=C(Nc1ccccc1)N1CCC2(OCCN2S(=O)(=O)c2ccccc2)[C@H](F)C1` (mixture of isomers) returned a pH-dependent lipophilicity (logD) in series [3] of 2.04. The IC50 on Orexin receptor type 2 came to 170 nM; in series [2], 280 nM. Moreover, the solubility in series [4] is 45000 µg/mL; in series [5] it was 34000 µg/mL. The Ratio IC50 in series [1] was 1.6.
For the molecule `O=C(Nc1ccccc1)N1CCC2(OCCN2S(=O)(=O)c2ccccc2)[C@@H](F)C1` (mixture of isomers), the logD in series [3] came out at 1.5. Further, the IC50 was 220 nM at Orexin receptor type 2 and 2500 nM in series [2]. Also, the solubility was 8500 µg/mL in series [4] and 12000 µg/mL in series [5]. Moreover, the Ratio IC50 in series [1] was 11.
In series [3], `O=C(Nc1ccccc1)N1CCC2(OCCN2S(=O)(=O)c2ccccc2)C(F)(F)C1` (racemic) had a log distribution coefficient (logD) of 1.93. Further, the values for the concentration for half-maximal inhibition (IC50) (at Orexin receptor type 2; in series [2]) were 1000 nM and above 10000 nM, respectively. In addition, the solubility in series [4] was 21000 µg/mL (≈ 48 mM); in series [5], 18000 µg/mL (≈ 41.1 mM). Also, in series [1], the Ratio IC50 was above 10.
In series [3], `COc1cccc(S(=O)(=O)N2CCOC23CCN(C(=O)Nc2ccccc2)CC3F)c1` (racemic) displayed a pH-dependent lipophilicity (logD) of 1.75. Also, the IC50 was 130 nM on Orexin receptor type 2 and 2300 nM in series [2]. Besides, the solubility in series [4] is 2100 µg/mL (≈ 4.67 mM); in series [5], 2400 µg/mL (≈ 5.34 mM). In addition, the Ratio IC50 in series [1] turned out to be 18.
For the molecule `COc1ccc(S(=O)(=O)N2CCOC23CCN(C(=O)Nc2ccccc2)CC3F)cc1` (racemic), the logD in series [3] was found to be 1.63. Moreover, the 50% inhibitory concentration (IC50) at Orexin receptor type 2 came out at 87 nM; in series [2], 1600 nM. The solubility is 490 µg/mL (≈ 1.09 mM) in series [4] and 580 µg/mL (≈ 1.29 mM) in series [5]. In addition, in series [1], the Ratio IC50 came out at 18.

Values taken from ChEMBL document CHEMBL1909547, “Discovery of spiropiperidine-based potent and selective Orexin-2 receptor antagonists” (Bioorg Med Chem Lett, 2011).
